# From ChEMBL document CHEMBL3421541, “Benzaldehyde Schiff bases regulation to the metabolism, hemolysis, and virulence genes expression in vitro and their structure-microbicidal activity relationship” (2015)
# Active and inactive are the calls of the source.
# Key:
# Escherichia coli [1] = experiment: Antibacterial activity against Escherichia coli assessed as growth inhibition at 100 umol/L after 8 hrs by ELISA plate reader analysis relative to control; assay type: functional; conditions: read-out: GI
# Outline: (§1)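 Bacteria were seeded at 1×10^5 CFU/mL in LB, and compound was added to 100 µmol/L final. Compounds came from DMSO stock, with DMSO ≤1% (v/v) final. Cultures were shaken at 37 °C for 8 h and read at OD450. Inhibition % = (OD vehicle control − OD sample)/OD vehicle control × 100. Values are the mean of three independent experiments.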
# Bacillus subtilis [2] = experiment: Antibacterial activity against Bacillus subtilis assessed as growth inhibition at 100 umol/L after 8 hrs by ELISA plate reader analysis relative to control; assay type: functional; conditions: read-out: GI; outline: as §1
# Staphylococcus aureus [3] = experiment: Antibacterial activity against Staphylococcus aureus assessed as growth inhibition at 100 umol/L after 8 hrs by ELISA plate reader analysis relative to control; assay type: functional; conditions: read-out: GI; outline: as §1
# Staphylococcus aureus [4] = experiment: Antibacterial activity against Staphylococcus aureus assessed as lowest concentration required to reduce growth by 1% after 8 hrs by ELISA plate reader analysis relative to control; assay type: functional
# Outline: (§2)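 MBC was found by broth microdilution. Inocula of 1×10^5 CFU/mL in LB were shaken at 37 °C with a series of compound concentrations, then read at OD450. MBC was defined as the lowest concentration reducing growth by 1% versus the inoculum control. Three independent experiments were run.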
# Staphylococcus aureus [5] = experiment: Upregulation of hla gene expression in Staphylococcus aureus at 50 umol/L after 8 hrs by real-time RT-PCR analysis relative to control; assay type: functional, organism-based
# Outline: (§3)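 S. aureus ATCC 25923 at 2×10^7 CFU/mL in LB was exposed to 50 µmol/L compound, or LB alone, for 8 h at 37 °C. Total RNA was analysed by TaqMan real-time RT-PCR or semi-quantitative RT-PCR, normalised to gyrB. Fold change is versus time-matched medium-only cultures, with data pooled from three experiments.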
# Staphylococcus aureus [6] = experiment: Upregulation of hla gene expression in Staphylococcus aureus at 50 umol/L after 8 hrs by semi-quantitative RT-PCR analysis relative to control; assay type: functional, organism-based; outline: as §3
# Staphylococcus aureus [7] = experiment: Upregulation of sbi gene expression in Staphylococcus aureus at 50 umol/L after 8 hrs by real-time RT-PCR analysis relative to control; assay type: functional, organism-based; outline: as §3
# Staphylococcus aureus [8] = experiment: Upregulation of sbi gene expression in Staphylococcus aureus at 50 umol/L after 8 hrs by semi-quantitative RT-PCR analysis relative to control; assay type: functional, organism-based; outline: as §3
# Staphylococcus aureus [9] = experiment: Upregulation of mecA gene expression in Staphylococcus aureus at 50 umol/L after 8 hrs by real-time RT-PCR analysis relative to control; assay type: functional, organism-based; outline: as §3
# Staphylococcus aureus [10] = experiment: Upregulation of mecA gene expression in Staphylococcus aureus at 50 umol/L after 8 hrs by semi-quantitative RT-PCR analysis relative to control; assay type: functional, organism-based; outline: as §3
# Staphylococcus aureus [11] = experiment: Downregulation of saeR gene expression in Staphylococcus aureus at 50 umol/L after 8 hrs by real-time RT-PCR analysis relative to control; assay type: functional, organism-based; outline: as §3
# Staphylococcus aureus [12] = experiment: Downregulation of saeR gene expression in Staphylococcus aureus at 50 umol/L after 8 hrs by semi-quantitative RT-PCR analysis relative to control; assay type: functional, organism-based; outline: as §3
# Staphylococcus aureus [13] = experiment: Downregulation of mecA gene expression in Staphylococcus aureus at 50 umol/L after 8 hrs by real-time RT-PCR analysis relative to control; assay type: functional; outline: as §3
# Staphylococcus aureus [14] = experiment: Downregulation of mecA gene expression in Staphylococcus aureus at 50 umol/L after 8 hrs by semi-quantitative RT-PCR analysis relative to control; assay type: functional; outline: as §3
# Bacillus subtilis [15] = experiment: Antibacterial activity against Bacillus subtilis assessed as lowest concentration required to reduce growth by 1% after 8 hrs by ELISA plate reader analysis relative to control; assay type: functional; outline: as §2
# Bacillus subtilis [16] = experiment: Downregulation of yqhC gene expression in Bacillus subtilis at 50 umol/L after 8 hrs by real-time RT-PCR analysis relative to control; assay type: functional, organism-based
# Outline: as §3, with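 “B. subtilis” for “S. aureus”, “6051” for “25923”, “16sRNA.” for “gyrB.”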
# Bacillus subtilis [17] = experiment: Downregulation of yqhC gene expression in Bacillus subtilis at 50 umol/L after 8 hrs by semi-quantitative RT-PCR analysis relative to control; assay type: functional, organism-based
# Outline: as §3, with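 “B. subtilis” for “S. aureus”, “6051” for “25923”, “16sRNA.” for “gyrB.”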
# Bacillus subtilis [18] = experiment: Downregulation of yhdP gene expression in Bacillus subtilis at 50 umol/L after 8 hrs by real-time RT-PCR analysis relative to control; assay type: functional, organism-based
# Outline: as §3, with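 “B. subtilis” for “S. aureus”, “6051” for “25923”, “16sRNA.” for “gyrB.”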
# Bacillus subtilis [19] = experiment: Downregulation of yhdP gene expression in Bacillus subtilis at 50 umol/L after 8 hrs by semi-quantitative RT-PCR analysis relative to control; assay type: functional, organism-based
# Outline: as §3, with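 “B. subtilis” for “S. aureus”, “6051” for “25923”, “16sRNA.” for “gyrB.”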
# Bacillus subtilis [20] = experiment: Downregulation of yhdT gene expression in Bacillus subtilis at 50 umol/L after 8 hrs by real-time RT-PCR analysis relative to control; assay type: functional, organism-based
# Outline: as §3, with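 “B. subtilis” for “S. aureus”, “6051” for “25923”, “16sRNA.” for “gyrB.”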
# Bacillus subtilis [21] = experiment: Downregulation of yhdT gene expression in Bacillus subtilis at 50 umol/L after 8 hrs by semi-quantitative RT-PCR analysis relative to control; assay type: functional, organism-based
# Outline: as §3, with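 “B. subtilis” for “S. aureus”, “6051” for “25923”, “16sRNA.” for “gyrB.”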
# Bacillus subtilis [22] = experiment: Downregulation of yqhB gene expression in Bacillus subtilis at 50 umol/L after 8 hrs by real-time RT-PCR analysis relative to control; assay type: functional, organism-based
# Outline: as §3, with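 “B. subtilis” for “S. aureus”, “6051” for “25923”, “16sRNA.” for “gyrB.”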
# Bacillus subtilis [23] = experiment: Downregulation of yqhB gene expression in Bacillus subtilis at 50 umol/L after 8 hrs by semi-quantitative RT-PCR analysis relative to control; assay type: functional, organism-based
# Outline: as §3, with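 “B. subtilis” for “S. aureus”, “6051” for “25923”, “16sRNA.” for “gyrB.”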
# Bacillus subtilis [24] = experiment: Downregulation of yugS gene expression in Bacillus subtilis at 50 umol/L after 8 hrs by real-time RT-PCR analysis relative to control; assay type: functional, organism-based
# Outline: as §3, with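 “B. subtilis” for “S. aureus”, “6051” for “25923”, “16sRNA.” for “gyrB.”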
# Bacillus subtilis [25] = experiment: Downregulation of yugS gene expression in Bacillus subtilis at 50 umol/L after 8 hrs by semi-quantitative RT-PCR analysis relative to control; assay type: functional, organism-based
# Outline: as §3, with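 “B. subtilis” for “S. aureus”, “6051” for “25923”, “16sRNA.” for “gyrB.”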
# Escherichia coli [26] = experiment: Antibacterial activity against Escherichia coli assessed as lowest concentration required to reduce growth by 1% after 8 hrs by ELISA plate reader analysis relative to control; assay type: functional; outline: as §2
# Escherichia coli [27] = experiment: Downregulation of cysB gene expression in Escherichia coli at 50 umol/L after 8 hrs by real-time RT-PCR analysis relative to control; assay type: functional, organism-based
# Outline: (§4)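 E. coli at 2×10^7 CFU/mL in LB was exposed to 50 µmol/L compound, or LB alone, for 8 h at 37 °C. Total RNA was then analysed by TaqMan real-time RT-PCR or semi-quantitative RT-PCR. Transcripts were normalised to gapA. Fold change is relative to time-matched medium-only cultures.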
# Escherichia coli [28] = experiment: Downregulation of cysB gene expression in Escherichia coli at 50 umol/L after 8 hrs by semi-quantitative RT-PCR analysis relative to control; assay type: functional, organism-based; outline: as §4
# Escherichia coli [29] = experiment: Downregulation of acrA gene expression in Escherichia coli at 50 umol/L after 8 hrs by real-time RT-PCR analysis relative to control; assay type: functional, organism-based; outline: as §4
# Escherichia coli [30] = experiment: Downregulation of acrA gene expression in Escherichia coli at 50 umol/L after 8 hrs by semi-quantitative RT-PCR analysis relative to control; assay type: functional, organism-based; outline: as §4
# Escherichia coli [31] = experiment: Downregulation of tsh gene expression in Escherichia coli at 50 umol/L after 8 hrs by real-time RT-PCR analysis relative to control; assay type: functional, organism-based; outline: as §4
# Escherichia coli [32] = experiment: Downregulation of IroD gene expression in Escherichia coli at 50 umol/L after 8 hrs by real-time RT-PCR analysis relative to control; assay type: functional, organism-based; outline: as §4
# Escherichia coli [33] = experiment: Downregulation of tsh gene expression in Escherichia coli at 50 umol/L after 8 hrs by semi-quantitative RT-PCR analysis relative to control; assay type: functional, organism-based; outline: as §4
# Escherichia coli [34] = experiment: Downregulation of IroD gene expression in Escherichia coli at 50 umol/L after 8 hrs by semi-quantitative RT-PCR analysis relative to control; assay type: functional, organism-based; outline: as §4
smiles,measurement,setting,value
O=C(N/N=C/c1ccccc1O)c1ccncc1 [SALINAZID],inhibition of growth at 100 µM,Escherichia coli [1],6.81%
O=C(N/N=C/c1cc([N+](=O)[O-])ccc1O)c1ccncc1,inhibition of growth at 100 µM,Escherichia coli [1],41.8%
COc1ccc(CC(=O)N/N=C/c2cc([N+](=O)[O-])ccc2O)cc1,inhibition of growth at 100 µM,Escherichia coli [1],5.57%
O=C(O)[C@H](Cc1ccccc1)/N=C/c1ccccc1O,inhibition of growth at 100 µM,Escherichia coli [1],22.7%
COc1ccc(CC(=O)N/N=C/c2cc(Br)ccc2O)cc1,inhibition of growth at 100 µM,Bacillus subtilis [2],1.01%
COC(=O)[C@H](Cc1ccccc1)/N=C/c1ccccc1O,inhibition of growth at 100 µM,Escherichia coli [1],14.6%
same,inhibition of growth at 100 µM,Bacillus subtilis [2],4.21%
same,inhibition of growth at 100 µM,Staphylococcus aureus [3],86.9%
same,MBC,Staphylococcus aureus [4],13.8 µM
same,Activity,Staphylococcus aureus [5],Active
same,Activity,Staphylococcus aureus [6],Active
same,Activity,Staphylococcus aureus [7],Active
same,Activity,Staphylococcus aureus [8],Active
same,Activity,Staphylococcus aureus [9],Active
same,Activity,Staphylococcus aureus [10],Active
same,Activity,Staphylococcus aureus [11],Active
same,Activity,Staphylococcus aureus [12],Active
O=C(COc1ccc(Cl)cc1)N/N=C/c1ccc(OCc2ccccc2)c(OCc2ccccc2)c1,inhibition of growth at 100 µM,Escherichia coli [1],17.6%
same,inhibition of growth at 100 µM,Bacillus subtilis [2],6.21%
same,inhibition of growth at 100 µM,Staphylococcus aureus [3],99.5%
same,MBC,Staphylococcus aureus [4],1.4 µM
same,Activity,Staphylococcus aureus [5],Active
same,Activity,Staphylococcus aureus [6],Active
same,Activity,Staphylococcus aureus [7],Active
same,Activity,Staphylococcus aureus [8],Active
same,fold change (FC),Staphylococcus aureus [13],2
same,fold change (FC),Staphylococcus aureus [14],2
O=C(COc1ccc(Cl)cc1)N/N=C/c1cc([N+](=O)[O-])ccc1O,inhibition of growth at 100 µM,Bacillus subtilis [2],96.4%
same,inhibition of growth at 100 µM,Staphylococcus aureus [3],1.39%
same,MBC,Bacillus subtilis [15],2.8 µM
same,Activity,Bacillus subtilis [16],Active
same,Activity,Bacillus subtilis [17],Active
same,Activity,Bacillus subtilis [18],Active
same,Activity,Bacillus subtilis [19],Active
same,Activity,Bacillus subtilis [20],Active
same,Activity,Bacillus subtilis [21],Active
same,Activity,Bacillus subtilis [22],Active
same,Activity,Bacillus subtilis [23],Active
same,Activity,Bacillus subtilis [24],Active
same,Activity,Bacillus subtilis [25],Active
O=C(COc1ccc(Cl)cc1)N/N=C/c1cc(Br)ccc1O,inhibition of growth at 100 µM,Escherichia coli [1],73.2%
same,inhibition of growth at 100 µM,Bacillus subtilis [2],15.9%
same,MBC,Escherichia coli [26],18.4 µM
same,Activity,Escherichia coli [27],Active
same,Activity,Escherichia coli [28],Active
same,Activity,Escherichia coli [29],Active
same,Activity,Escherichia coli [30],Active
same,Activity,Escherichia coli [31],Active
same,Activity,Escherichia coli [32],Active
same,Activity,Escherichia coli [33],Active
same,Activity,Escherichia coli [34],Active
